For data set [1], the system named is Trypanosoma cruzi. Put plainly: Antitrypanosomal activity against blood trypomastigote forms of Trypanosoma cruzi infected in BALB/c mouse assessed as decrease in anti-parasite antibodies level at 5 mg/kg, ip administered 7 days post infection once daily for 5 days measured after […] by ELISA relative to control. The data set is classed as functional, organism-based. Also on record: dose 5 mg/kg. In short, it runs like this: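 Female BALB/c mice (6–8 weeks) were infected ip; groups of four received ip treatment days 7–12 post-infection. Sera taken on days 40 and 90 were diluted 1:100 and run in ELISA against excreted Fe-SOD antigen from epimastigotes, read at 490 nm. Cutoff was the mean of negative controls plus 3 SD. The change was taken as absorbance on day 90 minus day 40.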

The subject of data set [2] is Trypanosoma cruzi. Put plainly: Antitrypanosomal activity against Trypanosoma cruzi epimastigotes assessed as shrinkage of the protozoa at IC25 concentration after 72 hrs by transmission electron microscopy. It counts as functional, organism-based. In short, it runs like this: (§1)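 Epimastigotes at 5 × 10^6 cells/mL were exposed to test compounds at their IC25 for 72 h. Morphology was assessed by transmission electron microscopy against untreated parasites.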

Data set [3] deals with Trypanosoma cruzi. Nature of the data set: Antitrypanosomal activity against Trypanosoma cruzi epimastigotes assessed as undulating cytoplasm membrane at IC25 concentration after 72 hrs by transmission electron microscopy. The data set is classed as functional, organism-based. In short, it runs like this:
as §1

Data set [4] can be described thus: Selectivity index, ratio of IC50 for african green monkey Vero cells to IC50 for epimastigote form of Trypanosoma cruzi. The data set is classed as toxicity, cell-based. Particulars: Vero cells (versus epimastigote form of Trypanosoma cruzi), read-out: Ratio IC50.
Data set [5] deals with Trypanosoma cruzi. Put plainly: Antitrypanosomal activity against Trypanosoma cruzi epimastigotes assessed as dilated mitochondria at IC25 concentration after 72 hrs by transmission electron microscopy. The data set is classed as functional, organism-based. In short, it runs like this: as §1
The subject of data set [6] is Trypanosoma cruzi. Nature of the data set: Antitrypanosomal activity against blood trypomastigote forms of Trypanosoma cruzi infected in BALB/c mouse assessed as decrease in parasitemia at 5 mg/kg, ip administered 7 days post infection once daily for 5 days measured on day 22 post infection by […] relative to control. Also on record: dose 5 mg/kg. It counts as functional, organism-based. The procedure, abridged: (§2)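 Female BALB/c mice (6–8 weeks, five per group) were infected ip with 1 × 10^3 bloodstream forms and treated ip in saline on days 7–12 post-infection; controls received vehicle. Every two days, 5 μL tail blood was diluted 1:15 in citrate/lysis buffer (pH 7.2) and parasites counted in a Neubauer chamber. Decrease is relative to the untreated infected group.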

In data set [7] the test system is Trypanosoma cruzi. Put plainly: Antitrypanosomal activity against blood trypomastigote forms of Trypanosoma cruzi infected in BALB/c mouse assessed as decrease in parasitemia at 5 mg/kg, ip administered 7 days post infection once daily for 5 days measured after 40 days post infection by […] relative to control. It counts as functional. Also noted: scale not given: the % may be the effect or the level left. As to conditions: route intraperitoneal. The procedure, abridged: as §2

A further data set deals with Vero. Nature of the data set: Cytotoxicity against african green monkey Vero cells assessed as cell viability after 72 hrs by FACS analysis. It counts as cell-based. As to conditions: Chlorocebus sabaeus. A general note: A flow cytometer gives signals particle by particle.
The subject of data set [8] is Trypanosoma cruzi. Nature of the data set: Antitrypanosomal activity against blood trypomastigote forms of Trypanosoma cruzi infected in BALB/c mouse assessed as mouse survival rate at 1 mg/kg, ip administered 7 days postinfection once daily for 5 days. The data set is classed as functional. The procedure, abridged:
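T. cruzi Maracay strain; groups of five female BALB/c mice (6–8 weeks, 25–30 g) infected ip with 1 × 10³ bloodstream forms. Starting day 7 post-infection, ip dosing at 1 mg/kg/day in saline for five consecutive days; infected controls received vehicle. Mortality recorded over the study alongside parasitemia, which was counted every two days from tail blood in a Neubauer chamber.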

Data set [9] concerns Trypanosoma cruzi. Put plainly: Antitrypanosomal activity against epimastigote form of Trypanosoma cruzi assessed as inhibition of parasite growth. The data set is classed as functional, organism-based. The procedure, abridged:
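Exponential-phase epimastigotes at 2 × 10^6 parasites/mL were exposed to 1, 10, 25, 50 and 100 μM compound in medium containing 0.01% DMSO. Parasites were counted by hemocytometer at 24, 48 and 72 h.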

A further data set concerns Mus musculus. Nature of the data set: Toxicity in BALB/c mouse assessed as mortality at 5 mg/kg, ip. As to conditions: in vivo. Also noted: dose 5 mg/kg, route intraperitoneal. The data set is classed as organism-based.
Data set [10] concerns Trypanosoma cruzi. Put plainly: Antitrypanosomal activity against metacyclic forms of Trypanosoma cruzi infected in vero cells assessed as inhibition of infection at IC25 concentration after 12 hrs. It counts as functional. The procedure, abridged: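 Vero cells were seeded at 1 × 10^5 per well on coverslips, grown 2 days, and infected with metacyclic forms at 10:1, with compounds at IC25 present for 12 h at 37 °C. After washing, cultures were grown 10 days. Methanol-fixed, Giemsa-stained cells (>100 per sample) were scored for percent infected and amastigotes per cell. Results are means of four determinations.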

For data set [11], the system named is Trypanosoma cruzi. Nature of the data set: Antitrypanosomal activity against Trypanosoma cruzi epimastigotes assessed as increase in vacuolization at IC25 concentration after 72 hrs by transmission electron microscopy. It counts as functional, organism-based. The procedure, abridged: as §1
For data set [12], the system named is Trypanosoma cruzi. Put plainly: Antitrypanosomal activity against metacyclic forms of Trypanosoma cruzi infected in vero cells assessed as decrease in trypomastigotes at IC25 concentration after 12 hrs. The data set is classed as functional. Also noted: scale not given: the % may be the effect or the level left. The procedure, abridged:
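Vero cells were seeded at 1 × 10^5 per well on coverslips, grown 2 days, then infected with metacyclic forms at 10:1. Compounds at IC25 were added at infection for 12 h at 37 °C, 5% CO2, then washed out. Cultures were kept 10 days with medium renewed every 48 h. Trypomastigotes released into the medium were counted.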

For data set [13], the system named is Trypanosoma cruzi. Put plainly: Antitrypanosomal activity against Trypanosoma cruzi epimastigotes assessed as cytoplasmic membrane burst at IC25 concentration after 72 hrs by transmission electron microscopy. The data set is classed as functional, organism-based. In short, it runs like this:
as §1

Data set [14] relates to Trypanosoma cruzi. Put plainly: Antitrypanosomal activity against Trypanosoma cruzi epimastigotes assessed as star-shaped and wavy cytoplasm membrane at IC25 concentration after 72 hrs by transmission electron microscopy. It counts as functional, organism-based. In short, it runs like this:
as §1

From ChEMBL document CHEMBL1772982, “In vitro and in vivo trypanocidal activity of flavonoids from Delphinium staphisagria against Chagas disease” (J Nat Prod, 2011) come the findings set out here.

pIC50: −log10 of the molar value. The source made the active and inactive calls.

The pIC50 is the negative decadic logarithm of the IC50, by convention in mol/L. On to `CC(=O)O[C@H]1[C@H](Oc2c(-c3ccc(O)cc3)oc3cc(O)cc(O)c3c2=O)O[C@H](CO)[C@@H](O)[C@@H]1O`, for which the outcome with Trypanosoma cruzi [1], in the data set with Trypanosoma cruzi [2], in the data set on Trypanosoma cruzi [3], in the data set on Trypanosoma cruzi [5], in the data set with Trypanosoma cruzi [6] and in the data set on Trypanosoma cruzi [8] was Active. In addition, the result in the data set with Trypanosoma cruzi [11] and in the data set with Trypanosoma cruzi [13] was Active. Moreover, the selectivity ratio in data set [4] amounted to 45.2. Moreover, the Activity is recorded as 23% in the data set with Trypanosoma cruzi [7], “Non-toxic” in the data set with Mus musculus and 78% in the data set with Trypanosoma cruzi [12]. Besides, the pIC50 was 3.53 in the data set on Vero and 5.19 with Trypanosoma cruzi [9]. Further, the “inhibition (INH)” value in the data set with Trypanosoma cruzi [10] worked out at 88%.

As to `CC(=O)O[C@H]1[C@H](Oc2c(-c3ccc(O)cc3)oc3cc(O[C@@H]4O[C@H](CO)[C@@H](O)[C@H](O)[C@H]4O)cc(O)c3c2=O)O[C@H](CO)[C@@H](O)[C@@H]1O`, the result with Trypanosoma cruzi [1], in the data set with Trypanosoma cruzi [2], in the data set on Trypanosoma cruzi [6], in the data set with Trypanosoma cruzi [8] and with Trypanosoma cruzi [11] was Active. Besides, the selectivity ratio in [4] was over 46.1. The values for the Activity in the data set with Trypanosoma cruzi [7], in the data set on Mus musculus and in the data set on Trypanosoma cruzi [12] were 23%, “Non-toxic” and 77%, respectively. Also, the pIC50 is under 3.00 with Vero and 4.66 with Trypanosoma cruzi [9]. In the data set with Trypanosoma cruzi [10], the “inhibition (INH)” value was found to be 85%.

In the case of `CC(=O)O[C@H]1[C@H](Oc2c(-c3ccc(O)c(O)c3)oc3cc(O[C@H]4O[C@H](C)[C@@H](O)[C@H](O)[C@@H]4O)cc(O)c3c2=O)O[C@H](CO)[C@@H](O)[C@@H]1O`, the result in the data set on Trypanosoma cruzi [1], in the data set with Trypanosoma cruzi [2], in the data set with Trypanosoma cruzi [6], in the data set on Trypanosoma cruzi [8] and in the data set on Trypanosoma cruzi [11] was Active. In data set [4], the selectivity ratio was over 36.6. The Activity with Trypanosoma cruzi [7] is reported as 23%; in the data set with Mus musculus it was “Non-toxic”; with Trypanosoma cruzi [12], 58%. In addition, the pIC50 was under 3.00 with Vero and 4.56 in the data set with Trypanosoma cruzi [9]. Also, in the data set on Trypanosoma cruzi [10], the “inhibition (INH)” value is 65%.

In the case of `O=C(Cn1ccnc1[N+](=O)[O-])NCc1ccccc1` [BENZNIDAZOLE], the survival at 1 mg/kg in the data set on Trypanosoma cruzi [8] (route intraperitoneal) stood at 80%. Moreover, the “inhibition (INH)” value with Trypanosoma cruzi [10] came to 39%. The Activity in the data set on Trypanosoma cruzi [12] was determined as 37%.

In the case of `CC(=O)OC[C@H]1O[C@@H](Oc2c(-c3ccc(OC(C)=O)cc3)oc3cc(OC(C)=O)cc(OC(C)=O)c3c2=O)[C@H](OC(C)=O)[C@@H](OC(C)=O)[C@@H]1OC(C)=O` [ASTRAGALIN HEPTAACETATE], the outcome in the data set with Trypanosoma cruzi [1], in the data set on Trypanosoma cruzi [2], in the data set with Trypanosoma cruzi [6], with Trypanosoma cruzi [8] and with Trypanosoma cruzi [11] was Active. The selectivity ratio in data set [4] came to 205. Moreover, the Activity in the data set with Trypanosoma cruzi [7] is on record as 23%; in the data set on Mus musculus, “Non-toxic”; in the data set with Trypanosoma cruzi [12], 95%. Besides, the pIC50 in the data set on Vero was 3.79; in the data set with Trypanosoma cruzi [9] it was 6.10. For the same compound, the “inhibition (INH)” value in the data set with Trypanosoma cruzi [10] worked out at 91%.

For `C[C@H]1O[C@H](Oc2cc(O)c3c(=O)c(O[C@@H]4O[C@H](CO)[C@@H](O)[C@H](O)[C@H]4O)c(-c4ccc(O)c(O)c4)oc3c2)[C@@H](O)[C@@H](O)[C@@H]1O` [PETIOLAROSIDE], the result in the data set with Trypanosoma cruzi [1], with Trypanosoma cruzi [2], in the data set with Trypanosoma cruzi [6], in the data set with Trypanosoma cruzi [8] and with Trypanosoma cruzi [11] was Active. Moreover, in [4], the selectivity ratio is over 33. Also, the Activity in the data set on Trypanosoma cruzi [7] was 23%; with Mus musculus, “Non-toxic”; in the data set with Trypanosoma cruzi [12] it was 72%. The figures for the pIC50 with Vero and with Trypanosoma cruzi [9] were under 3.00 and 4.52, respectively. Besides, the “inhibition (INH)” value in the data set with Trypanosoma cruzi [10] is reported as 68%.

In the case of `CC(=O)OC[C@H]1O[C@@H](Oc2cc(OC(C)=O)c3c(=O)c(O[C@@H]4O[C@H](COC(C)=O)[C@@H](OC(C)=O)[C@H](OC(C)=O)[C@H]4OC(C)=O)c(-c4ccc(OC(C)=O)cc4)oc3c2)[C@H](OC(C)=O)[C@@H](OC(C)=O)[C@@H]1OC(C)=O` [PAEONOSIDE DECAACETATE], the outcome in the data set on Trypanosoma cruzi [1], with Trypanosoma cruzi [14], in the data set on Trypanosoma cruzi [2], in the data set with Trypanosoma cruzi [3], in the data set with Trypanosoma cruzi [6] and in the data set on Trypanosoma cruzi [8] was Active. Besides, the result with Trypanosoma cruzi [11] and in the data set with Trypanosoma cruzi [13] was Active. Further, the selectivity ratio in data set [4] was over 58.1. In addition, the Activity in the data set on Trypanosoma cruzi [7] is recorded as 23%; with Mus musculus, “Non-toxic”; with Trypanosoma cruzi [12] it was 85%. For the same compound, the pIC50 in the data set on Vero was under 3.00; with Trypanosoma cruzi [9], 4.76. Besides, the “inhibition (INH)” value in the data set on Trypanosoma cruzi [10] is on record as 82%.

With `O=c1c(O[C@@H]2O[C@H](CO)[C@@H](O)[C@H](O)[C@H]2O)c(-c2ccc(O)cc2)oc2cc(O)cc(O)c12` [ASTRAGALIN], the result in the data set with Trypanosoma cruzi [1], with Trypanosoma cruzi [2], in the data set on Trypanosoma cruzi [3], with Trypanosoma cruzi [6], in the data set with Trypanosoma cruzi [8] and in the data set on Trypanosoma cruzi [11] was Active. Further, the outcome with Trypanosoma cruzi [13] was Active. In [4], the selectivity ratio amounted to 11.1. For the same compound, the Activity was 23% in the data set with Trypanosoma cruzi [7], “Non-toxic” with Mus musculus and 65% in the data set with Trypanosoma cruzi [12]. The results for the pIC50 in the data set on Vero and in the data set with Trypanosoma cruzi [9] were 3.76 and 4.80, respectively. In the data set with Trypanosoma cruzi [10], the “inhibition (INH)” value was 64%.
